How the values were obtained:
[1] = test system: DU-145; assay: Cytotoxicity against human DU145 cells assessed as cell growth at 10 uM after 48 hrs by SRB assay relative to control; format: functional; conditions: DU-145, 48 h, read-out: Activity
How it was run: (§1)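 First-stage NCI-60 screen by the NCI Developmental Therapeutics Program. Each compound was tested once at a single concentration of 10 μM against the 60-cell-line panel. Growth percentage was reported for each cell line.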

[2] = test system: IGROV-1; assay: Cytotoxicity against human IGROV1 cells assessed as cell growth at 10 uM after 48 hrs by SRB assay relative to control; format: functional; conditions: IGROV-1, 48 h, read-out: Activity; how it was run: as §1
[3] = test system: BT-549; assay: Cytotoxicity against human BT549 cells assessed as cell growth at 10 uM after 48 hrs by SRB assay relative to control; format: functional; conditions: BT-549, 48 h, read-out: Activity; how it was run: as §1
[4] = test system: MOLT-4; assay: Cytotoxicity against human MOLT4 cells assessed as cell growth at 10 uM after 48 hrs by SRB assay relative to control; format: functional; conditions: MOLT-4, 48 h, read-out: Activity
How it was run: (§2)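 First-stage NCI DTP one-dose screen against the 60 human tumour cell line panel. Compounds were tested at a single 10 μM level, and results are given as growth percentage.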

[5] = Cytotoxicity against human Hs578T cells assessed as cell growth at 10 uM after 48 hrs by SRB assay relative to control; format: functional; conditions: Hs-578T, read-out: Activity; how it was run: as §1
[6] = test system: MDA-MB-468; assay: Cytotoxicity against human MDA-MB-468 cells assessed as cell growth at 10 uM after 48 hrs by SRB assay relative to control; format: functional; conditions: MDA-MB-468, 48 h, read-out: Activity; how it was run: as §2
[7] = test system: PC-3; assay: Cytotoxicity against human PC3 cells assessed as cell growth at 10 uM after 48 hrs by SRB assay relative to control; format: functional; conditions: PC-3, 48 h, read-out: Activity; how it was run: as §2
[8] = test system: M14; assay: Cytotoxicity against human M14 cells assessed as cell growth at 10 uM after 48 hrs by SRB assay relative to control; format: functional; conditions: M14, 48 h, read-out: Activity; how it was run: as §1
[9] = test system: A498; assay: Cytotoxicity against human A498 cells assessed as cell growth at 10 uM after 48 hrs by SRB assay relative to control; format: functional; conditions: A498, 48 h, read-out: Activity; how it was run: as §1
[10] = test system: OVCAR-3; assay: Cytotoxicity against human OVCAR3 cells assessed as cell growth at 10 uM after 48 hrs by SRB assay relative to control; format: functional; conditions: OVCAR-3, 48 h, read-out: Activity; how it was run: as §2
[11] = test system: U-251; assay: Cytotoxicity against human U251 cells assessed as cell growth at 10 uM after 48 hrs by SRB assay relative to control; format: functional; conditions: U-251, 48 h, read-out: Activity
How it was run: (§3)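 NCI-60 one-dose screen run by NCI DTP: each cell line exposed to a single 10 µM dose, and percentage growth recorded against untreated growth.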

[12] = test system: SNB-75; assay: Cytotoxicity against human SNB75 cells assessed as cell growth at 10 uM after 48 hrs by SRB assay relative to control; format: functional; conditions: SNB-75, 48 h, read-out: Activity; how it was run: as §3
[13] = test system: RPMI-8226; assay: Cytotoxicity against human RPMI8226 cells assessed as cell growth at 10 uM after 48 hrs by SRB assay relative to control; format: functional; conditions: RPMI-8226, 48 h, read-out: Activity; how it was run: as §2
[14] = test system: HCC 2998; assay: Cytotoxicity against human HCC2998 cells assessed as cell growth at 10 uM after 48 hrs by SRB assay relative to control; format: functional; conditions: HCC 2998, 48 h, read-out: Activity; how it was run: as §1
[15] = test system: SF-268; assay: Cytotoxicity against human SF268 cells assessed as cell growth at 10 uM after 48 hrs by SRB assay relative to control; format: functional; conditions: SF-268, 48 h, read-out: Activity; how it was run: as §2
[16] = test system: DU-145; assay: Cytotoxicity against human DU145 cells after 72 hrs by MTT assay; format: functional, cell-based; conditions: DU-145, 72 h
How it was run: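 DU-145 cells grown in RPMI-1640 with 5% heat-inactivated fetal calf serum at 37 °C, 5% CO2. About 2×10^3 cells per well were seeded and incubated for 24 h. Compounds were dissolved in DMSO freshly and diluted into medium (vehicle 0.1% DMSO), then cells were exposed for 72 h. MTT was added for 3 h at 37 °C and absorbance read at 570 nm.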

[17] = Cytotoxicity against human EKVX cells assessed as cell growth at 10 uM after 48 hrs by SRB assay relative to control; format: functional; conditions: read-out: Activity; how it was run: as §1
[18] = test system: HOP-92; assay: Cytotoxicity against human HOP92 cells assessed as cell growth at 10 uM after 48 hrs by SRB assay relative to control; format: functional; conditions: HOP-92, 48 h, read-out: Activity; how it was run: as §1
[19] = test system: RXF 393; assay: Cytotoxicity against human RXF393 cells assessed as cell growth at 10 uM after 48 hrs by SRB assay relative to control; format: functional; conditions: RXF 393, 48 h, read-out: Activity; how it was run: as §2
[20] = test system: CAKI-1; assay: Cytotoxicity against human Caki1 cells assessed as cell growth at 10 uM after 48 hrs by SRB assay relative to control; format: functional; conditions: CAKI-1, 48 h, read-out: Activity; how it was run: as §1
[21] = test system: OVCAR-4; assay: Cytotoxicity against human OVCAR4 cells assessed as cell growth at 10 uM after 48 hrs by SRB assay relative to control; format: functional; conditions: OVCAR-4, 48 h, read-out: Activity; how it was run: as §2
[22] = test system: SK-MEL-5; assay: Cytotoxicity against human SK-MEL-5 cells assessed as cell growth at 10 uM after 48 hrs by SRB assay relative to control; format: functional; conditions: SK-MEL-5, 48 h, read-out: Activity; how it was run: as §2
[23] = test system: T47D; assay: Cytotoxicity against human T47D cells assessed as cell growth at 10 uM after 48 hrs by SRB assay relative to control; format: functional; conditions: read-out: Activity; how it was run: as §3
[24] = test system: NCI-H522; assay: Cytotoxicity against human NCI-H522 cells assessed as cell growth at 10 uM after 48 hrs by SRB assay relative to control; format: functional; conditions: NCI-H522, 48 h, read-out: Activity; how it was run: as §2
[25] = test system: K562; assay: Cytotoxicity against human K562 cells assessed as cell growth at 10 uM after 48 hrs by SRB assay relative to control; format: functional; conditions: K562, 48 h, read-out: Activity; how it was run: as §1
[26] = test system: NCI-H322M; assay: Cytotoxicity against human NCI-H322M cells assessed as cell growth at 10 uM after 48 hrs by SRB assay relative to control; format: functional; conditions: read-out: Activity; how it was run: as §2
[27] = test system: LOX IMVI; assay: Cytotoxicity against human LOXIMVI cells assessed as cell growth at 10 uM after 48 hrs by SRB assay relative to control; format: functional; conditions: read-out: Activity; how it was run: as §1
[28] = test system: MDA-MB-435; assay: Cytotoxicity against human MDA-MB-435 cells assessed as cell growth at 10 uM after 48 hrs by SRB assay relative to control; format: functional; conditions: MDA-MB-435, 48 h, read-out: Activity; how it was run: as §2
[29] = test system: CCRF-CEM; assay: Cytotoxicity against human CCRF-CEM cells assessed as cell growth at 10 uM after 48 hrs by SRB assay relative to control; format: functional; conditions: read-out: Activity; how it was run: as §1

Row | SMILES | growth at 10 µM [1] [%] | growth at 10 µM [2] [%] | growth at 10 µM [3] [%] | growth at 10 µM [4] [%] | growth at 10 µM [5] [%] | growth at 10 µM [6] [%] | growth at 10 µM [7] [%] | growth at 10 µM [8] [%] | growth at 10 µM [9] [%] | growth at 10 µM [10] [%] | growth at 10 µM [11] [%] | growth at 10 µM [12] [%] | growth at 10 µM [13] [%] | growth at 10 µM [14] [%] | growth at 10 µM [15] [%] | IC50 [16] [µM] | growth at 10 µM [17] [%] | growth at 10 µM [18] [%] | growth at 10 µM [19] [%] | growth at 10 µM [20] [%] | further results
1 | O=C1c2ccccc2C(=O)c2c1cc(SCc1ccccc1)c1nsnc21 | 82.2 | 43.9 | 96.2 | -21 | 60 | -85.3 | 38.4 | 86.5 | 88.6 | 25.3 | 30.5 | 39.6 | 43.2 | 115 | 56 | 6.35 | 95 | -14.4 | 68.1 | 73.8 | growth at 10 µM [21]: -68.2%; growth at 10 µM [22]: 22.5%; growth at 10 µM [23]: -46.1%; growth at 10 µM [24]: 78.9%; growth at 10 µM [25]: 10.5%; growth at 10 µM [26]: 98.4%; growth at 10 µM [27]: 7.49%; growth at 10 µM [28]: -48.3%; growth at 10 µM [29]: 0.65%
2 | O=C1c2ccccc2C(=O)c2c1cc(Sc1ccccc1)c1nsnc21 | 103 | 84.4 | 105 | 31.1 | 95.9 | 87.3 | 87.3 | 106 | 95 | 96.7 | 88.8 | 96.1 | 78.2 | 111 | 102 | > 15 | 97.8 | 118 | 114 | 89 | growth at 10 µM [21]: 57.8%; growth at 10 µM [22]: 85.7%; growth at 10 µM [23]: 93.2%; growth at 10 µM [24]: 94.9%; growth at 10 µM [25]: 52%; growth at 10 µM [26]: 101%; growth at 10 µM [27]: 42%; growth at 10 µM [29]: 15.7%
3 | O=C1c2ccccc2C(=O)c2c1cc(Sc1ccc(Cl)cc1)c1nsnc21 | 117 | 84.9 | 98.9 | 59.2 | 103 | 46.1 | 86.9 | 105 | 93 | 119 | 104 | 91.7 | 90.2 | 107 | 105 | > 15 | 94.8 | 94.8 | 118 | 87 | growth at 10 µM [21]: 76.8%; growth at 10 µM [23]: 85%; growth at 10 µM [24]: 93.4%; growth at 10 µM [25]: 94.9%; growth at 10 µM [26]: 99.5%; growth at 10 µM [27]: 83.2%; growth at 10 µM [28]: 107%; growth at 10 µM [29]: 79.3%

From ChEMBL document CHEMBL3621107, “Ring fusion strategy for synthesis and lead optimization of sulfur-substituted anthra[1,2-c][1,2,5]thiadiazole-6,11-dione derivatives as promising scaffold of antitumor agents” (Eur J Med Chem, 2015)
